Screens (PubChem)
This is a sample that favours compounds with a hit; in the whole collection about 4% have one here.
TAAR1 antagonist = human TAAR1 antagonism; Q96RJ0; CHO RD-HGA16 TAAR1, Fluo-8 calcium fluorescence, antagonist; inhibition, % at 3 µM; 360,000 tested, 1.5% active; AID 624466;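 active = inhibition above a per-plate cutoff, the mean inhibition of test compounds on that plate plus 3 SD, cut at about 49% in these data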
Target sequence (Q96RJ0 whole entry, looked up): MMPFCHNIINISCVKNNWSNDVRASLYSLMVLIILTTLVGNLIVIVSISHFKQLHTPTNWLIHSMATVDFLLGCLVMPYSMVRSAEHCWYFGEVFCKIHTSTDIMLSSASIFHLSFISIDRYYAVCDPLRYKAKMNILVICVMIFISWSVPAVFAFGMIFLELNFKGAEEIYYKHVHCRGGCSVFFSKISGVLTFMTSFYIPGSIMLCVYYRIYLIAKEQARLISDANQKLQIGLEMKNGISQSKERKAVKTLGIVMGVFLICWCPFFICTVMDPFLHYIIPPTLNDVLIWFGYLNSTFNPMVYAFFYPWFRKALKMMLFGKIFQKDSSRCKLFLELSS
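System: RD-HGA16 CHO cells with stable hTAAR1 and Gα16 | Probe or stimulus: EC80 β-phenethylamine stimulus | Dosing: 3 µM, single point | Times: Dye loading 75 min at 37 °C, then 30 min room temperature | Measured by: Fluo-8 calcium-sensitive fluorescence | Read-out basis: % inhibition of agonist calcium response | Replicates: n of 1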
NTR1 ag = agonists of human neurotensin receptor NTR1 | NTR1-U2OS beta-arrestin-GFP spot imaging, agonist mode | activation, % at 20 µM | 330,000 tested, 0.17% active;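 active = activation at or above 40% of the spot to cytoplasm intensity ratio, with at least 20 cells analyzed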
CHO parental Ca = signal in parental CHO cells, OX1R antagonist counter-screen | parental CHO-K1, ATP-induced calcium, Fluo-8 fluorescence | inhibition, % at 5.6 µM | 330,000 tested, 0.63% active;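 active = inhibition above that plate's mean sample inhibition plus 3 SD, cut at about 26% in these data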
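material = parental CHO cells | also added = ATP as calcium-mobilizing challenge | dosing = single point at 5.6 µM | detection = intracellular calcium via Fluo-8 no-wash fluorescent dye | read-out = % inhibition | benchmarks = low control ATP plus DMSO, high control DMSO only | repeats = one well per compound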
OX1R antag-1 = OX1R (human) antagonism | O43613 | OX1R-expressing cells, FRET antagonist read-out | inhibition, % at 6.6 µM | 330,000 tested, 1.8% active | AID 485270; in the data active = inhibition mostly above about 38%, no sharp cut-off; inactive = mostly below about 40%
TAAR1 agonist = agonists of human TAAR1 | Q96RJ0 | CHO RD-HGA16 TAAR1, Fluo-8 calcium fluorescence; vehicle wells 0%, saturating PEA agonist 100% | activation, % at 3 µM | 360,000 tested, 0.99% active;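 active = activation above the mean activation of all test compounds in the run plus 3 SD, cut at about 38% in these data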
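Test system: RD-HGA16 (CHO) cells co-expressing Gα16 and hTAAR1 | Doses: Single dose, 3 µM | Schedule: 17-24 h seeding, 75 min 37 °C dye, 30 min RT | Evaluation: % activation from peak over basal fluorescence ratio, DMSO-to-PEA scaled | Technique: Kinetic Fluo-8 calcium fluorescence | Benchmarks: Low control DMSO, high control PEA (EC100)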
OX1R antag-2 = antagonists of human orexin 1 receptor; O43613; CHO/OX1R cells, Fluo-8 calcium fluorescence, orexin A; inhibition, % at 5 µM; 330,000 tested, 0.43% active;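 active = inhibition above its plate's threshold, mean inhibition of all tested compounds on the plate plus 3 SD, cut at about 37% in these data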
Numbers stand for hits; – = inactive; · = no result shown; ! = not confirmed by another sample.

SMILES | TAAR1 antagonist | NTR1 ag | CHO parental Ca | OX1R antag-1 | TAAR1 agonist | OX1R antag-2
CSc1ccc(S(=O)(=O)Nc2ccc(S(=O)(=O)Nc3ccc(C)cc3)cc2)cc1 | – | – | – | – | – | –
O=C(CSc1nc2ncc(Cl)cc2[nH]1)Nc1ccccc1-c1ccccc1 | – | – | – | 35 | – | –
CCN(CC)S(=O)(=O)c1cc([N+](=O)[O-])ccc1NNC(=O)Nc1ccc(Cl)c(Cl)c1 | – | – | 38 | – | – | –
Cc1nnsc1SCCNC(=O)Nc1ccc(Cl)cc1 | – | – | 40 | – | – | 36
COc1cccc2c1nc(C)c1cc(C)oc12 | – | – | – | – | – | –
Cn1c(CCC(=O)O)nc2cc(S(=O)(=O)N3CCCCC3)ccc21 | – | – | – | – | – | –
CCc1sc(C(=O)Nc2cc(S(=O)(=O)N3CCOCC3)ccc2OC)cc1C | – | – | – | – | – | –
CCOCCCNS(=O)(=O)c1ccccc1 | – | – | – | – | – | –
COC(=O)[C@]12C[C@H](CC(=O)NCc3ccccc3)C(=O)N(Cc3ccccc3)C1=C[C@H](C(C)C)O[C@@H]2C1CC1 | – | · | · | · | – | ·
NN1C(=O)/C(=C2/Sc3ccccc3N2CCCS(=O)(=O)O)SC1=S | – | – | – | 37.5 | – | –
O=C(O)c1cccc(Nc2cc(Cl)c3nonc3c2[N+](=O)[O-])c1 | – | – | – | 58 | – | –
Cc1cc(N2CCN(C(=O)OC(C)(C)C)C[C@@H]2C)ccc1N1CCN(Cc2ccccc2)[C@@H](C)C1 | – | · | · | · | – | ·
CCN(CC)S(=O)(=O)c1ccc(-c2ccc(S(=O)(=O)N(CC)CC)cc2)cc1 | – | – | 41 | – | – | –
COc1ccc(C2CC(=O)C(c3cccc(F)c3)=CN2Cc2ccccc2)cc1 (stereo not given) | – | · | · | · | – | ·
O=C1CCc2cc(S(=O)(=O)NCc3ccccc3Cl)cc3c2N1CC3 | – | – | – | – | – | –
O=C1NC(=S)NC1=Cc1ccccc1O | – | · | · | · | 47 | ·
COc1ccc(S(=O)(=O)N2CCCOC2CNC(=O)C(=O)NCCc2ccco2)cc1C (stereo not given) | – | – | – | 70 | – | –
Cc1ccc(-c2nn(-c3ccccc3)cc2/C=C/C(=O)Nc2nccs2)cc1 | – | – | – | – | 40 | –
CCCc1cc(-c2nc(N)ncc2-c2csc(C)n2)c(O)cc1OC | – | – | – | – | – | –
C=CCC[C@@H](Cc1ccc(F)cc1)C(=O)OC[C@H](C)NC(=O)[C@@H](CC=C)CC(=O)N(CCO)Cc1ccccc1 | – | – | – | – | – | –
CC(C)CCNC(=O)C(c1cccnc1)N(CCc1ccccc1)C(=O)Cn1nnc2ccccc21 (stereo not given) | – | – | – | – | 39 | –
O=C(Nc1ccccc1)c1cc2ccc3ccccc3c2s1 | – | – | – | 51 | – | –
O=S(=O)(c1ccc(C2CCCCC2)cc1)N1CCCC1 | – | – | 52 | – | – | –
CCOCCC(=O)Nc1ncc(S(=O)(=O)c2ccc([N+](=O)[O-])cc2)s1 | – | · | · | · | – | ·
CCN(CC)C(=O)Cn1cc(S(=O)(=O)CC(=O)Nc2ccc(C(N)=O)cc2)c2ccccc21 | – | – | – | – | – | –
SMILES | TAAR1 antagonist | NTR1 ag | CHO parental Ca | OX1R antag-1 | TAAR1 agonist | OX1R antag-2
Cn1ccsc1=NC(=O)c1ccc([N+](=O)[O-])o1 | – | – | – | 105 | – | –
CC(=O)c1c(C)nc2nonc2c1N | – | – | – | 76 | – | –
CN(C(=O)c1cccc(NC(=O)Cc2ccc(NC(=O)C3CCN(C(=O)CCc4ccccc4)CC3)cc2)c1)C1CCCCC1 | – | · | · | · | – | ·
CN(CC(=O)NC(=O)NCc1ccccc1)CC(=O)Nc1ccc(Cl)c(Cl)c1 | – | – | – | – | – | –
O=C(Nc1ccc(Cl)c(Cl)c1)OCCNC(=O)c1cccc(Cl)c1 | – | – | 40 | – | – | –
O=C(CCNC(=O)c1ccc(Br)cc1)NNC(=O)c1ccccc1 | – | – | – | – | 40 | –
Cc1coc(C)c1C(=O)Nc1ccc2ccccc2c1 | – | – | · | · | – | ·
CC(=O)N(Cc1ccccc1)c1ncc2c(n1)c(=O)c(C#N)c1ccccn12 | – | – | – | 63.3 | – | –
Cc1cccn2c(=O)c3cc(C(=O)NC4CCCCC4)c(=N)n(Cc4ccc(F)cc4)c3nc12 | – | – | – | – | – | –
Cc1ccc(S(=O)(=O)N(C)CC(=O)NCCCc2ccccc2)cc1 | – | – | – | – | – | –
O=C(Nc1ccc(F)cc1)c1ccccc1F | – | – | – | – | – | –
CC(C)C[C@H]1COc2c(Cl)cccc2S(=O)(=O)N1Cc1cccc(Cl)c1 | – | · | · | · | – | ·
COC(=O)Cn1c(C(O)c2ccccc2)nc2ccccc21 (stereo not given) | – | – | – | – | – | –
O=[N+]([O-])c1c(Nc2ccccn2)cc(Cl)c2nonc12 | – | – | – | 45 | – | –
C[C@H](CO)N1C[C@H](C)[C@H](CN(C)C(=O)Nc2cccc(F)c2)Oc2cc(Br)ccc2S1(=O)=O | – | · | · | · | – | ·
Cc1ccc(C)c(N2CCN(C(=O)CCc3nc(-c4ccccc4C(F)(F)F)no3)CC2)c1 | 68 | – | – | – | – | –
O=C1NC(=S)S/C1=C1\Sc2ccccc2N1CCCS(=O)(=O)O | – | – | – | – | – | –
COC(=O)CCNS(=O)(=O)c1ccc2nsnc2c1 | – | – | – | 63 | – | –
COc1ccccc1-c1nc(-c2ccc(Br)o2)no1 | – | – | – | 55 | – | –
Fc1ccccc1CNc1nc(NCC2CC2)nc2ccsc12 | – | · | · | · | 38 | ·
COc1ccc(OC)c(NC(=O)c2cccc(NC(=O)c3ccccc3)c2)c1 | – | – | – | 54.2 | – | –
COC(=O)c1c(N)[nH]c(C(=O)c2ccccc2)c1-c1ccc(Cl)cc1 | – | · | · | · | – | ·
CC(CC(=O)Nc1ccc2c(c1)c(=O)n(C)n2Cc1ccc(F)cc1)C(F)(F)F (stereo not given) | – | · | · | · | – | ·
Cc1cccc(Nc2nc(N)nc(N)c2N=O)c1 | – | · | · | · | 45 | ·
CC(C)Cc1ccc(C(C)C(=O)Nc2ccccc2O)cc1 (stereo not given) | 92 | – | 82 | – | 77 | 101
